Test results taken from ChEMBL document CHEMBL5154669, “G-Quadruplex DNA as a Target in Pathogenic Bacteria: Efficacy of an Extended Naphthalene Diimide Ligand and Its Mode of Action” (J Med Chem, 2022).

Legend:
Enterococcus faecalis = experiment: Antibacterial activity against Enterococcus faecalis V583 assessed as inhibition of bacterial growth incubated for 20 hrs by CLSI based broth microdilution method; type: functional
How it was run: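 Broth microdilution in cation-adjusted Mueller-Hinton broth following CLSI guidelines. DMSO stocks were at 10 mM; compounds were twofold serially diluted over 128 to 2 μM. The inoculum was at 5 × 10⁵, prepared from colonies grown 20 h at 37 °C and adjusted to 0.5 McFarland. Plates ran 20 h at 37 °C with OD600 read-out. MIC was the lowest concentration inhibiting visible growth, in triplicate.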

DNA = experiment: Stabilization of Staphylococcus aureus in G-quadruplex DNA GGGTTTGGGGCGGCGGTTGG assessed as melting temperature at 10 uM incubated for 16 hrs by […]; type: nucleic-acid assay
How it was run: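 Readout was CD melting, not FRET: 2.5 μM oligonucleotide in 10 mM lithium cacodylate pH 7.4 with KCl set per sequence (initial Tm 60-70 °C). Annealed 95 °C 5 min, cooled to room temperature over 4 h, then ligand 10 μM (4 equiv) equilibrated 16 h at 20 °C. Ellipticity at 260 nm tracked every 0.1 °C, 20-95 °C at 5 °C/min; Tm by van't Hoff two-state fit.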

CN(C)CCCn1c(=O)c2ccc3c(=O)n(CCCN(C)C)c(=O)c4c5[nH]c6ccccc6[nH]c5c(c1=O)c2c34.O=C(O)C(F)(F)F.O=C(O)C(F)(F)F
MIC (Enterococcus faecalis): 4 µM
Tm (DNA): > 95 °C
